From PubChem
HSV replic up – enhancers of HSV replication in host cells, fold increase, host cell viability | maximum fold increase | AID 1956, 2009 | 220,000 tested, 0.005% active | HSV replication augmentation in cells; in the data active means maximum fold increase above about 1.5; inconclusive means no clear call, values can overlap the other calls; tested in PC3 cells
HSF-1 act – HSF-1 activators, primary screen, NIH3T3-HGL cells, MG132 stress, luminescence, single point; NIH3T3-HGL HSF-1 luciferase reporter, 8 h; 100% = twice DMSO control signal; activation, % at 9 µM; 300,000 tested, 1.7% active; AID 504408, 2011;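 active means mean replicate activation of at least 50% with a set share of replicates each reaching 50%; inconclusive means only one of those two conditions met; inactive means mean below 50% and too few replicates reaching it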;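 further: 0% = median of the neutral control wells and 100% = twice that signal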
Mdm2 ligase inh – MDM2-luciferase reporter signal enhancers, primary screen, MDM2 E3 ligase inhibitor project, cell-based, luminescence, 1536-well | E3 ubiquitin-protein ligase Mdm2 (Homo sapiens), Q00987 | cell-based MDM2 ubiquitination luciferase reporter, 2 h; 0 = plate control, 100 = twice control, blank-subtracted | signal enhancement, % at 5 µM | 210,000 tested, 0.11% active | AID 1230, 2008;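 active means signal enhancement of 30% or more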;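 further: luminescence tracks abundance of the self-degrading MDM2-luciferase fusion protein; higher signal means inhibition of MDM2 E3 ligase activity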
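Material: stable MDM2–luciferase fusion reporter cells / Quantity: 2000 cells/well / Dosing: single 5 µM compound dose, 0.2% final DMSO / Buffer or medium: DMEM / Schedule: 4 h cell settling then 2 h compound exposure, 37 °C / Detection: luminescence with SteadyLite reagent, 15 min at room temperature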
Hsp70 activator – Hsp70 transcriptional activators, primary screen, cell-based, HeLa, Hsp70 promoter luciferase, luminescence, 10 µM | 200,000 tested, 0.04% active | AID 1203, 2008 | HeLa Hsp70 promoter luciferase reporter; scaled: vehicle 0, proteasome-inhibitor control 100% | activation, % at 10 µM;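 active means activation above the mean across all tested compounds plus 3 SD, cutoff set per campaign, cut at about 5.5% in these data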;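 further: 100% = MG132 at 30 µM as the positive control and 0% = DMSO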
Rad51 HR inh – human RAD51 strand exchange inhibitors, primary screen, biochemical, fluorescence; DNA repair protein RAD51 homolog 1 (Homo sapiens), Q06609; hRad51 DNA strand exchange, fluorescence dequenching; inhibition, % at 10 µM; 200,000 tested, 0.085% active; AID 1385, 2008;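 active means inhibition above 40% at the single screening dose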;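 further: 0% = DMSO control wells and 100% = blanks with heterologous ssDNA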
Target sequence (Q06609 whole entry, looked up): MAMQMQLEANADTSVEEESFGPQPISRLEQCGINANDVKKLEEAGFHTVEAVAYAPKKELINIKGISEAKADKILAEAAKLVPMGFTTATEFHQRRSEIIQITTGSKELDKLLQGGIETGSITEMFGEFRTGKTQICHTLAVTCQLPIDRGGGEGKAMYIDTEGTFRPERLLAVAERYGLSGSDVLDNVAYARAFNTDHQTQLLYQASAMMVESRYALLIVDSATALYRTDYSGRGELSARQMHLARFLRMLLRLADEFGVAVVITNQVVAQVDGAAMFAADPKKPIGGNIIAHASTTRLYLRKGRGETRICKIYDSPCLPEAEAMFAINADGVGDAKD
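System: hRad51 filaments on single-stranded DNA; reagent: Fluorescein- and BHQ1-tagged 47-mer duplex; compound dosing: one concentration, 10 µM final; timing: filaments 15 min 37 °C, then compound 30 min; measured by: fluorescein emission 520 nm, excitation 485 nm; benchmarks: per-plate controls and blanks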
HSF1 inhib – HSF1 inhibitors in luciferase reporter cells, primary screen, cell-based, NIH3T3, luminescence; NIH3T3-HGL HSE-luciferase, MG132-induced, luminescence 8 h; active compounds read low; activity change, negative = inhibition, % at 7.5 µM (by protocol); 300,000 tested, 0.77% active; AID 2098, 2009;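 active means more than half of replicate wells show activity change below -50%, luminescence cut by over half; inconclusive means some wells, but at most half, below -50%; inactive means no replicate well below -50%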;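 further: luciferase reports HSF-1 transcriptional activity via heat shock element; 0% = median of DMSO wells and -100% = zero luminescence signal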
An asterisk follows results filed as active; i = inactive; ? = inconclusive; . = not tested or not shown. Compounds with a hit are over-represented: about 2.6% of the library has one in this group of screens.

SMILES	HSV replic up	HSF-1 act	Mdm2 ligase inh	Hsp70 activator	Rad51 HR inh	HSF1 inhib
CCOC(CNC(=O)c1cc(C)nn1-c1ccccc1)OCC	i	2	-8	0	5	2
Cc1ccccc1Oc1cc(NC(=O)Cn2cnc([N+](=O)[O-])c2)cc([N+](=O)[O-])c1	i	75*	-19	0	0	28
CCCOC(=O)c1ccc(NC(=O)c2ccoc2C)cc1	i	56*	-29	0	0	33
Cc1ccc([N+](=O)[O-])cc1N=Nc1c(C)[nH]n(C(N)=S)c1=O	.	8	.	.	.	6
COc1ccccc1C(=O)NCC(=O)OCC(=O)N(CC(C)C)c1c(N)n(Cc2ccccc2)c(=O)[nH]c1=O	.	-7	.	.	.	-3
OCCN1CCN(C2CCC(c3ccc(F)cc3)c3ccc(F)cc32)CC1 (configuration not stated)	.	-1	.	.	.	1
CCC1Sc2ccc(S(=O)(=O)Nc3ccc(OC)c(OC)c3)cc2NC1=O (configuration not stated)	.	-2	.	.	.	1
S=C(NCC1CCCO1)N1CCc2ccccc2C1 (configuration not stated)	.	11	.	.	.	2
Cc1ccc(C(=O)NC(=S)N(C)C2CCCCC2)cc1	.	18	.	.	.	3
CCCCOc1ccc(S(=O)(=O)N2CCN(C)CC2)cc1	.	26	.	.	.	10
Cc1ccc(O)c(C(=O)/C=C/c2ccc3c(c2)OCCCO3)c1	i	448*	-5	0	-2	278
Nc1nnc(Sc2ccc(Cl)cc2[N+](=O)[O-])s1	i	14	-22	0	3	8
CCOC(=O)C1CCN(C(=O)c2cc3c(ccc4ccccc43)o2)CC1	.	77*	.	.	.	52
COc1ccc(C(=O)Oc2ccc(/C=N/O)cc2)cc1	i	-71	-16	0	-8	-64*
Cc1ccc2[nH]cc(CCNC(=O)CN3C(=O)c4ccccc4C3=O)c2c1	i	73*	.	0	.	24
Cc1cccc(NC(=O)c2cc[n+]([O-])cc2)c1C	.	-5	.	.	.	-10
CCOC(=O)c1[nH]c(C)c(C(=O)/C=C/c2ccc(C(=O)O)cc2)c1C	.	13	.	.	.	4
O=C(Nc1ccc(Cl)cc1)C1C2C=CC3(O2)C1C(=O)N(CCCN1CCCCC1)C3C(=O)NC1CCCCC1 (configuration not stated)	.	-4	.	.	.	-14
COc1nnc(-c2ccc(C(=O)N3C[C@@H]4C[C@H](C3)c3cccc(=O)n3C4)cc2)c2ccccc12	i	-69	-11	0	2	-58*
COC(=O)c1sccc1NC(=S)N1CCN(c2cc(C)ccc2C)CC1	i	24	5	0	15	-1
COc1cc(C2Nc3cc(Cl)c(S(N)(=O)=O)cc3S(=O)(=O)N2)cc(OC)c1OC (configuration not stated)	i	24	-7	0	2	6
Cc1cc(C(=O)CN2CCC(C)CC2)c(C)n1-c1ccccc1F	i	-79	-45	0	-2	-73*
S=C(c1ccc(-c2cccc(Cl)c2)o1)N1CCOCC1	i	49	-6	0	-3	37
CCC(c1nnnn1Cc1ccco1)N(CCc1ccccc1)Cc1cc2cc(C)ccc2[nH]c1=O (configuration not stated)	i	10	.	.	3	21
Cc1cccc(/C(N)=N/OC(=O)COc2ccccc2Cl)c1	.	.	3	0	.	.
SMILES	HSV replic up	HSF-1 act	Mdm2 ligase inh	Hsp70 activator	Rad51 HR inh	HSF1 inhib
COCc1cc(=O)[nH]c(Nc2nc3ccccc3o2)n1	i	84*	0	0	-3	52
O=C(CN1CCCC1)Nc1c2c(cc3c1CCC3)CCC2	i	-71	5	0	-38	-64*
N#CCCN1CCN(C(=S)c2ccc(-c3cccc(Cl)c3)o2)CC1	i	?	-16	0	1	19
CC[C@@]1(O)C(=O)OCc2c1cc1n(c2=O)Cc2cc3c(N)cccc3nc2-1	i	50*	-47	.	6	23
O=C(NCCCN1CCOCC1)c1cc(-c2ccc(Cl)c(Cl)c2)on1	.	-1	.	.	.	0
O=C(NC(=S)NC1C2CC3CC(C2)CC1C3)c1ccccc1 (configuration not stated)	.	-66	.	.	.	-58*
CC(C)N1CCc2c(sc(NC(=O)c3ccc4ccccc4c3)c2C(N)=O)C1	.	-64	.	.	.	-60*
COC(=O)CNC(=O)c1sc2ncn(CC(=O)Nc3ccc(C)c(Cl)c3)c(=O)c2c1C	i	7	-9	0	-26	6
COC(=O)c1sccc1NC(=O)/C=C/c1ccc(Cl)cc1	i	76*	-16	0	0	29
COc1cccc(NC(=O)C2CCC(CNS(=O)(=O)c3cccc4cccnc34)CC2)c1 (configuration not stated)	.	-6	.	.	.	-2
Cc1ccc(S(=O)(=O)N(CC(=O)c2ccccc2)C(=O)N2CCN(C)CC2)cc1	.	7	.	.	.	-3
COc1cc2c(cc1NC(=O)C(C)Sc1ccc(NC(C)=O)cc1)oc1ccccc12 (configuration not stated)	i	-68	6	0	.	-60*
CCn1c(CNc2cccc(Cl)c2)nnc1SCC(=O)OC1CCCCC1	.	27	13	0	.	22
CCCCNC(=O)CSc1nc(Cc2ccccc2)nc2ccccc12	.	52*	.	.	.	36
COc1cccc(N2CCN(c3ncnc4c3[nH]c3ccc(F)cc34)CC2C)c1 (configuration not stated)	i	-86	-15	0	3	-84*
COc1ccc(C(=O)O/N=C(\N)c2ccccc2Cl)cc1OC	.	9	.	.	.	14
COc1ccc(N(CC(=O)NC2CCCC2)C(=O)CCC(=O)Nc2nc(C)cs2)cc1OC	.	-1	.	.	.	-7
Oc1c(C(Nc2nccs2)c2ccc(C(F)(F)F)cc2)ccc2cccnc12 (configuration not stated)	i	-70	-8	0	.	-59*
O=C(Nc1ccc2oc(-c3ccccc3)nc2c1)c1ccco1	i	86*	-5	0	11	35
